For experiment [1], the target named is von Hippel-Lindau disease tumor suppressor/RAC-alpha serine/threonine-protein kinase (Homo sapiens) (UniProt P31749+P40337). Kind of experiment: Protac activity at VHL/AKT in human PC-3 cells assessed as reduction in total Akt level at 1 uM incubated for 24 hrs by Western blot analysis. The class given is cell-based. Summed up: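 Cells grown in DMEM with 10% FBS at 37 °C, 5% CO2, then exposed to compound at 1 μM for 24 h. Lysates made in 2X urea/SDS sample buffer, run on 4–12% Bis-Tris gels, transferred to PVDF, probed for total AKT overnight at 4 °C; HRP/chemiluminescence detection with β-actin as loading control.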
Sequence of von Hippel-Lindau disease tumor suppressor/RAC-alpha serine/threonine-protein kinase (Homo sapiens) (P31749 whole entry, looked up): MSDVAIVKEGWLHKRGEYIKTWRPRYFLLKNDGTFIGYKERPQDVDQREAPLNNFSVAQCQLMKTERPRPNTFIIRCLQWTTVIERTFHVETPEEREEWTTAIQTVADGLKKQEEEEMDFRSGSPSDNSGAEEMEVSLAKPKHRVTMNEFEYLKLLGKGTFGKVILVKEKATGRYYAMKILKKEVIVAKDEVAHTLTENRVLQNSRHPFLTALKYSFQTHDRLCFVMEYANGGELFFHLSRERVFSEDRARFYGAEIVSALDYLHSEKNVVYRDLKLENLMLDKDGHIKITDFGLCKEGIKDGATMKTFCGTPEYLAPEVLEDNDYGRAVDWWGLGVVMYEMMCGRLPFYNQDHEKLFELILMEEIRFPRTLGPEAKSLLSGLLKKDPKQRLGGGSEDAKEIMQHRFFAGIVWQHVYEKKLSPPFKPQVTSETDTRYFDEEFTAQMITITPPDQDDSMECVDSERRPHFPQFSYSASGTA
Sequence of von Hippel-Lindau disease tumor suppressor/RAC-alpha serine/threonine-protein kinase (Homo sapiens) (P40337 whole entry, looked up): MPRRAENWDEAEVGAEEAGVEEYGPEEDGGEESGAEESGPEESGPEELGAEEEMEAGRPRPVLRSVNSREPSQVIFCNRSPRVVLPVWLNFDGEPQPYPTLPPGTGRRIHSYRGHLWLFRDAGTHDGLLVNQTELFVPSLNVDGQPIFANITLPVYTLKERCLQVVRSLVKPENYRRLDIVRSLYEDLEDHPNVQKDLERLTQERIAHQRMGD
In general terms: Immunoblotting shows a protein as a band on a membrane.

The target of experiment [2] is RAC-alpha serine/threonine-protein kinase (Homo sapiens, UniProt P31749). Kind of experiment: Inhibition of AKT1 (unknown origin) preincubated for 20 mins followed by [33P]-ATP addition measured after 120 mins by hotspot kinase assay.
Sequence of RAC-alpha serine/threonine-protein kinase (P31749 whole entry): as the sequence (P31749 whole entry, looked up) above
Experiment [3] has as its target RAC-gamma serine/threonine-protein kinase (Homo sapiens, UniProt Q9Y243). Kind of experiment: Inhibition of AKT3 (unknown origin) preincubated for 20 mins followed by [33P]-ATP addition measured after 120 mins by hotspot kinase assay.
The test system of a further experiment is SW-620. The experiment in a line: Antiproliferative activity against human SW620 cells harboring KRAS mutant assessed as inhibition of cell growth incubated for 5 days by IncuCyte live-cell imaging analysis. The class given is functional, cell-based. Conditions: SW-620, 120 h.
Experiment [4] concerns the target RAC-beta serine/threonine-protein kinase (Homo sapiens, UniProt P31751). Kind of experiment: Inhibition of AKT2 (unknown origin) preincubated for 20 mins followed by [33P]-ATP addition measured after 120 mins by hotspot kinase assay.
For the next experiment, the system named is PC-3. Kind of experiment: Inhibition of colony formation in human PC-3 cells at 0.1 to 10 uM incubated for 2 weeks with media replacement for every 2 days by crystal violet staining based analysis. In kind it is functional, cell-based. The settings on record: dose 0.1-10 µM. A digest of the protocol: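 PC3 cells kept 14 days with compound; compound-containing medium replenished every two days. Viable cells stained with 0.5% crystal violet.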

Active and inactive are the calls of the source. The calls are words filed in the database; no cut-off is given here.

Sequence of RAC-gamma serine/threonine-protein kinase (Q9Y243 whole entry): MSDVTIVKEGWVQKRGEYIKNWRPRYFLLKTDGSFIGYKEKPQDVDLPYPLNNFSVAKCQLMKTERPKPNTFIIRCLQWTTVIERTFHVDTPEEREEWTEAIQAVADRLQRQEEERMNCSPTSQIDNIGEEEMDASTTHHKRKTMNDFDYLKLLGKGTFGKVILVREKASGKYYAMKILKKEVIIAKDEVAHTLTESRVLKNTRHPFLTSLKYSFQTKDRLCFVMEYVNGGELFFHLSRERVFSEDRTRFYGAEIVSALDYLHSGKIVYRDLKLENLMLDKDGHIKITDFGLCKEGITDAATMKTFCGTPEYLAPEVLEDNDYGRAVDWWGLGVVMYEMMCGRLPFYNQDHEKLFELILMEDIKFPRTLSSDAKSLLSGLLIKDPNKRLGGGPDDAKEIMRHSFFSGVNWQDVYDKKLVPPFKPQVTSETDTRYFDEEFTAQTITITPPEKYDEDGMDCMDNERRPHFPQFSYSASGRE
Sequence of RAC-beta serine/threonine-protein kinase (P31751 whole entry): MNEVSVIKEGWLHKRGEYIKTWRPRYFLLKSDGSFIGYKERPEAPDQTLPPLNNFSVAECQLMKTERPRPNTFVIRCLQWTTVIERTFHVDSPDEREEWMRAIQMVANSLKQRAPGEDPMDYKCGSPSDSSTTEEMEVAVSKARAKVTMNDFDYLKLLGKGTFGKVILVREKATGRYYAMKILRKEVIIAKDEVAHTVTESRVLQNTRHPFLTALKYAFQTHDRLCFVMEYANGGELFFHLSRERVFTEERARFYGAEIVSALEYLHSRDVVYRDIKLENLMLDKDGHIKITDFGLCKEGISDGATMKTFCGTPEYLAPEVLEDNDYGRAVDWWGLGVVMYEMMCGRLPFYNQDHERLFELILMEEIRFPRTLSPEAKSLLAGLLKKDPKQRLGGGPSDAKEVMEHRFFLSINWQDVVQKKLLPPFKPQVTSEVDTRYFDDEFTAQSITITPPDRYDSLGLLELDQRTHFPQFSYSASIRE

With `Cc1ncsc1-c1ccc(CNC(=O)[C@@H]2C[C@@H](O)CN2C(=O)[C@@H](NC(=O)CCCCCCCCCNC(=O)CCc2cccc(-c3ccc4nc(-c5cccnc5N)n(-c5ccc(C6(N)CCC6)cc5)c4n3)c2)C(C)(C)C)cc1`, the result in experiment [1] was Active. Same read-out and setting: with `Cc1ncsc1-c1ccc(CNC(=O)[C@@H]2C[C@@H](O)CN2C(=O)[C@@H](NC(=O)CCOCCC(=O)NCCc2cccc(-c3ccc4nc(-c5cccnc5N)n(-c5ccc(C6(N)CCC6)cc5)c4n3)c2)C(C)(C)C)cc1` the entry was “Active”; with `Cc1ncsc1-c1ccc(CNC(=O)[C@@H]2C[C@@H](O)CN2C(=O)[C@@H](NC(=O)CCCCCCCNC(=O)CCc2cccc(-c3ccc4nc(-c5cccnc5N)n(-c5ccc(C6(N)CCC6)cc5)c4n3)c2)C(C)(C)C)cc1`, “Active”. Broadly, the IC50 is the point on the concentration scale where inhibition reaches its midpoint. In the case of `Cc1ncsc1-c1ccc([C@H](C)NC(=O)[C@H]2C[C@H](OCc3ccccc3)CN2C(=O)[C@@H](NC(=O)CCCCCCCCCCNC(=O)CCc2cccc(-c3ccc4nc(-c5cccnc5N)n(-c5ccc(C6(N)CCC6)cc5)c4n3)c2)C(C)(C)C)cc1`, the IC50 in experiment [2] is 1200 nM; in experiment [3], 1800 nM; in the experiment on SW-620, more than 10000 nM; in experiment [4], 558 nM. Regarding `Cc1ncsc1-c1ccc(CNC(=O)[C@@H]2C[C@@H](O)CN2C(=O)[C@@H](NC(=O)COCCNC(=O)CCc2cccc(-c3ccc4nc(-c5cccnc5N)n(-c5ccc(C6(N)CCC6)cc5)c4n3)c2)C(C)(C)C)cc1`, the result in experiment [1] was Active. Same read-out and setting: with `Cc1ncsc1-c1ccc(CNC(=O)[C@@H]2C[C@@H](O)CN2C(=O)[C@@H](NC(=O)CCCCCCCC(=O)NCCc2cccc(-c3ccc4nc(-c5cccnc5N)n(-c5ccc(C6(N)CCC6)cc5)c4n3)c2)C(C)(C)C)cc1` the entry was “Active”; with `Cc1ncsc1-c1ccc(CNC(=O)[C@@H]2C[C@@H](O)CN2C(=O)[C@@H](NC(=O)CCOCCOCCNC(=O)CCc2cccc(-c3ccc4nc(-c5cccnc5N)n(-c5ccc(C6(N)CCC6)cc5)c4n3)c2)C(C)(C)C)cc1`, “Active”; with `Cc1ncsc1-c1ccc(CNC(=O)[C@@H]2C[C@@H](O)CN2C(=O)[C@@H](NC(=O)CCOCCNC(=O)CCc2cccc(-c3ccc4nc(-c5cccnc5N)n(-c5ccc(C6(N)CCC6)cc5)c4n3)c2)C(C)(C)C)cc1`, “Active”.

As for `Cc1ncsc1-c1ccc(CNC(=O)[C@@H]2C[C@@H](O)CN2C(=O)[C@@H](NC(=O)CCCCCCCCC(=O)NCCc2cccc(-c3ccc4nc(-c5cccnc5N)n(-c5ccc(C6(N)CCC6)cc5)c4n3)c2)C(C)(C)C)cc1`, the inhibition result with PC-3 is “Active”. Further, the outcome in experiment [1] was Active.

For the compound `Cc1ncsc1-c1ccc(CNC(=O)[C@@H]2C[C@@H](O)CN2C(=O)[C@@H](NC(=O)CCCCCCCCNC(=O)CCc2cccc(-c3ccc4nc(-c5cccnc5N)n(-c5ccc(C6(N)CCC6)cc5)c4n3)c2)C(C)(C)C)cc1`, the outcome in experiment [1] was Active. `Cc1ncsc1-c1ccc(CNC(=O)[C@@H]2C[C@@H](O)CN2C(=O)[C@@H](NC(=O)COCCOCCOCCOCCOCC(=O)NCCc2cccc(-c3ccc4nc(-c5cccnc5N)n(-c5ccc(C6(N)CCC6)cc5)c4n3)c2)C(C)(C)C)cc1`: in experiment [1], the outcome was Active.

Consider `Cc1ncsc1-c1ccc(CNC(=O)[C@@H]2C[C@@H](O)CN2C(=O)[C@@H](NC(=O)COCC(=O)NCCc2cccc(-c3ccc4nc(-c5cccnc5N)n(-c5ccc(C6(N)CCC6)cc5)c4n3)c2)C(C)(C)C)cc1`, for which the result in experiment [1] was Active. As for `Cc1ncsc1-c1ccc(CNC(=O)[C@@H]2C[C@@H](O)CN2C(=O)[C@@H](NC(=O)COCCOCCOCCNC(=O)CCc2cccc(-c3ccc4nc(-c5cccnc5N)n(-c5ccc(C6(N)CCC6)cc5)c4n3)c2)C(C)(C)C)cc1`, in experiment [1], the outcome was Active. For `Cc1ncsc1-c1ccc([C@H](C)NC(=O)[C@H]2C[C@H](O)CN2C(=O)[C@@H](NC(=O)CCCCCCCCCCNC(=O)CCc2cccc(-c3ccc4nc(-c5cccnc5N)n(-c5ccc(C6(N)CCC6)cc5)c4n3)c2)C(C)(C)C)cc1`, the IC50 is 684 nM in experiment [2], 407 nM in experiment [3] and 86 nM in experiment [4]. For `Cc1ncsc1-c1ccc(CNC(=O)[C@@H]2C[C@@H](O)CN2C(=O)[C@@H](NC(=O)CCCCCCCCCCNC(=O)CCc2cccc(-c3ccc4nc(-c5cccnc5N)n(-c5ccc(C6(N)CCC6)cc5)c4n3)c2)C(C)(C)C)cc1`, the inhibition entry in the experiment with PC-3 is “Active”. Also, in experiment [1], the result was Active.

For `Cc1ncsc1-c1ccc(CNC(=O)[C@@H]2C[C@@H](O)CN2C(=O)[C@@H](NC(=O)COCCOCCNC(=O)CCc2cccc(-c3ccc4nc(-c5cccnc5N)n(-c5ccc(C6(N)CCC6)cc5)c4n3)c2)C(C)(C)C)cc1`, in experiment [1], the outcome was Active. For `Cc1ncsc1-c1ccc(CNC(=O)[C@@H]2C[C@@H](O)CN2C(=O)[C@@H](NC(=O)CCOCCOCCOCCOCCOCCC(=O)NCCc2cccc(-c3ccc4nc(-c5cccnc5N)n(-c5ccc(C6(N)CCC6)cc5)c4n3)c2)C(C)(C)C)cc1`, the outcome in experiment [1] was Active. For the compound `Cc1ncsc1-c1ccc(CNC(=O)[C@@H]2C[C@@H](O)CN2C(=O)[C@@H](NC(=O)CCCCCCCCCC(=O)NCCc2cccc(-c3ccc4nc(-c5cccnc5N)n(-c5ccc(C6(N)CCC6)cc5)c4n3)c2)C(C)(C)C)cc1`, the inhibition entry in the experiment with PC-3 is “Active”. In addition, in experiment [1], the outcome was Active.

For the origin of these results see ChEMBL document CHEMBL5214961, “Novel Allosteric Inhibitor-Derived AKT Proteolysis Targeting Chimeras (PROTACs) Enable Potent and Selective AKT Degradation in KRAS/BRAF Mutant Cells” (J Med Chem, 2022).
